≈ marks a conversion by molar mass, not a printed value. Calls of active or inactive are those of the source. No cut-off for these calls is given here.
Experiments:
Nannizzia gypsea [1] = assay: Antifungal activity against Microsporum gypseum C 115 by agar dilution method; format: functional
Outline: (§1)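 Dermatophytes were tested by agar dilution on Sabouraud chloramphenicol agar in 96-well plates. DMSO stock solutions were serially two-fold diluted into the medium to give final concentrations of 0.10–50 µg/mL, with DMSO not exceeding 2%. Each well received 5 µL of spore suspension.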

[2] = system: Trichophyton mentagrophytes; assay: Antifungal activity against Trichophyton mentagrophytes ATCC by agar dilution method; format: functional; outline: as §1
Trichophyton rubrum [3] = assay: Antifungal activity against Trichophyton rubrum C 113 by agar dilution method; format: functional; outline: as §1
Epidermophyton floccosum [4] = assay: Antifungal activity against Epidermophyton floccosum C 114 by agar dilution method; format: functional; outline: as §1
Candida albicans = assay: Antifungal activity against Candida albicans ATCC 10231 by agar dilution method; format: functional, organism-based
Outline: (§2)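 Sabouraud chloramphenicol agar dilution in 96-well plates. Strains were grown on Sabouraud chloramphenicol agar slants for 48 h at 30 °C and suspended in sterile distilled water, adjusted to 10^6 viable cells/mL. DMSO stocks were serially two-fold diluted into the agar to give 0.10–50 µg/mL, with DMSO ≤2% final. 5 µL inoculum per well; incubated 24, 48 or 72 h at 30 °C per control growth; MIC recorded.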

Saccharomyces cerevisiae = assay: Antifungal activity against Saccharomyces cerevisiae ATCC 9763 by agar dilution method; format: functional, organism-based; outline: as §2
Cryptococcus neoformans = assay: Antifungal activity against Cryptococcus neoformans ATCC 32264 by agar dilution method; format: functional, organism-based; outline: as §2
Aspergillus flavus = assay: Antifungal activity against Aspergillus flavus ATCC 9170 by agar dilution method; format: functional, organism-based; outline: as §2
Aspergillus fumigatus = assay: Antifungal activity against Aspergillus fumigatus ATCC 26934 by agar dilution method; format: functional, organism-based; outline: as §2
Aspergillus niger = assay: Antifungal activity against Aspergillus niger ATCC 9029 by agar dilution method; format: functional, organism-based; outline: as §2
Microsporum canis [5] = assay: Antifungal activity against Microsporum canis C 112 by agar dilution method; format: functional; outline: as §1
[6] = system: Trichophyton mentagrophytes; assay: Antifungal activity against Trichophyton mentagrophytes ATCC 9972 up to 50 ug/mL by agar dilution method; format: functional, organism-based; outline: as §1
Trichophyton rubrum [7] = assay: Antifungal activity against Trichophyton rubrum C 113 up to 50 ug/mL by agar dilution method; format: functional, organism-based; outline: as §1
Epidermophyton floccosum [8] = assay: Antifungal activity against Epidermophyton floccosum C 114 up to 50 ug/mL by agar dilution method; format: functional, organism-based; outline: as §1
Microsporum canis [9] = assay: Antifungal activity against Microsporum canis C 112 up to 50 ug/mL by agar dilution method; format: functional, organism-based; outline: as §1
Nannizzia gypsea [10] = assay: Antifungal activity against Microsporum gypseum C 115 up to 50 ug/mL by agar dilution method; format: functional, organism-based; outline: as §1

SMILES | MIC (Nannizzia gypsea [1]) | MIC [2] | MIC (Trichophyton rubrum [3]) | MIC (Epidermophyton floccosum [4]) | Activity (Candida albicans) | Activity (Saccharomyces cerevisiae) | Activity (Cryptococcus neoformans) | Activity (Aspergillus flavus) | Activity (Aspergillus fumigatus) | Activity (Aspergillus niger) | MIC (Microsporum canis [5]) | Activity [6] | Activity (Trichophyton rubrum [7]) | Activity (Epidermophyton floccosum [8]) | Activity (Microsporum canis [9]) | Activity (Nannizzia gypsea [10])
CCC(=O)c1cc2ccccc2c2ccccc12 | 6.25 µg/mL (≈ 26.7 µM) | 3 µg/mL (≈ 12.8 µM) | 6.25 µg/mL (≈ 26.7 µM) | 20 µg/mL (≈ 85.4 µM) | inactive | inactive | inactive | inactive | inactive | inactive | 3 µg/mL (≈ 12.8 µM) | – | – | – | – | –
CCC(O)c1ccc(OC)c(OC)c1 (stereo unspecified) | > 50 µg/mL | > 50 µg/mL | > 50 µg/mL | 50 µg/mL (≈ 255 µM) | inactive | inactive | inactive | inactive | inactive | inactive | > 50 µg/mL | inactive | inactive | inactive | inactive | inactive
COc1ccc([C@H](O)[C@H](C)Br)cc1OC | > 50 µg/mL | > 50 µg/mL | > 50 µg/mL | 50 µg/mL (≈ 182 µM) | inactive | inactive | inactive | inactive | inactive | inactive | > 50 µg/mL | inactive | inactive | inactive | inactive | inactive
CC(C)C(O)c1ccc2ccccc2c1 (stereo unspecified) | 25 µg/mL (≈ 125 µM) | 12.5 µg/mL (≈ 62.4 µM) | 12.5 µg/mL (≈ 62.4 µM) | 25 µg/mL (≈ 125 µM) | inactive | inactive | inactive | inactive | inactive | inactive | 25 µg/mL (≈ 125 µM) | – | inactive | – | – | –
CCC(=O)c1ccc2c(c1)OCO2 | > 50 µg/mL | > 50 µg/mL | > 50 µg/mL | 40 µg/mL (≈ 224 µM) | inactive | inactive | inactive | inactive | inactive | inactive | > 50 µg/mL | inactive | inactive | inactive | inactive | inactive
CCC(O)c1ccc2ccccc2c1 (stereo unspecified) | 40 µg/mL (≈ 215 µM) | 25 µg/mL (≈ 134 µM) | 40 µg/mL (≈ 215 µM) | 40 µg/mL (≈ 215 µM) | inactive | inactive | inactive | inactive | inactive | inactive | 50 µg/mL (≈ 268 µM) | inactive | inactive | inactive | inactive | inactive
C=CCc1ccc(O)c(OC)c1 [EUGENOL] | > 50 µg/mL | > 50 µg/mL | > 50 µg/mL | > 50 µg/mL | inactive | inactive | inactive | inactive | inactive | inactive | > 50 µg/mL | inactive | inactive | inactive | inactive | inactive
C/C=C\c1ccc(O)c(OC)c1 [ISOEUGENOL] | > 50 µg/mL | > 50 µg/mL | > 50 µg/mL | > 50 µg/mL | inactive | inactive | inactive | inactive | inactive | inactive | > 50 µg/mL | inactive | inactive | inactive | inactive | inactive
CC(=O)N1CCN(c2ccc(OCC3COC(Cn4ccnc4)(c4ccc(Cl)cc4Cl)O3)cc2)CC1 (stereo unspecified) [KETOCONAZOLE] | 6.25 µg/mL (≈ 11.8 µM) | 12.5 µg/mL (≈ 23.5 µM) | 15 µg/mL (≈ 28.2 µM) | 25 µg/mL (≈ 47 µM) | inactive | inactive | inactive | inactive | inactive | inactive | 15 µg/mL (≈ 28.2 µM) | – | – | – | – | –
c1ccc2c(c1)ccc1ccccc12 [PHENANTHRENE] | > 50 µg/mL | > 50 µg/mL | > 50 µg/mL | > 50 µg/mL | inactive | inactive | inactive | inactive | inactive | inactive | > 50 µg/mL | – | – | – | – | –

From ChEMBL document CHEMBL1144120, “In vitro evaluation of antifungal properties of phenylpropanoids and related compounds acting against dermatophytes” (1999)
